How the values were obtained:
[1] = system: formation of AGEs induced by glucose or methylglyoxal; settings: at 100 μM; cited from earlier work
FRAP assay = settings: isolated compounds; mean ± SD
Summary of the method: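 FRAP: Fe3+ is reduced to Fe2+, which TPTZ chelates to form the Fe2+-TPTZ complex. Activity of isolated compounds was read from a trolox standard curve (7.78–1000 μM) and expressed as μM TE/mM. Quercetin and ascorbic acid were positive controls, MeOH the negative control. Triplicate runs (n = 3); mean ± SD.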

α-glucosidase (yeast) = α-glucosidase (yeast) (Saccharomyces cerevisiae, UniProt P53341); experiment: Inhibition of α-glucosidase; type: biochemical; settings: read-out: α-glucosidase assay IC50; yeast enzyme; mean ± SD
[2] = system: formation of advanced glycation end products (AGEs), BSA-methylglyoxal model; experiment: BSA-methylglyoxal antiglycation assay; type: biochemical, bovine; settings: read-out: BSA-methylglyoxal model IC50; isolated compounds; mean ± SD
ABTS assay = settings: isolated compounds; mean ± SD
Summary of the method: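 ABTS radical-scavenging capacity of isolated compounds, from a modified literature method. Activity was read from a trolox calibration curve (7.78–1000 μM) and expressed as trolox equivalents (μM TE/mM). Ascorbic acid and quercetin served as positive controls, MeOH as negative control. Each sample was run in triplicate (n = 3); values are mean ± SD.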

DPPH assay = settings: mean ± SD; for DPPH assay TEAC: isolated compounds
Summary of the method: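 Reduction of the DPPH free radical by extracts, fractions or isolated compounds, done in 96-well format following a published procedure. Quercetin and ascorbic acid were positive controls and MeOH the negative control. Runs were in triplicate (n = 3), reported as mean ± SD. Total antioxidant capacity was expressed as trolox equivalent antioxidant capacity (TEAC).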

[3] = target: T1, porcine pancreatic lipase (PPL) (Sus scrofa, UniProt P00591); experiment: Inhibition of pancreatic lipase; type: biochemical; settings: read-out: lipase assay IC50, mean ± SD
T1 sequence (P00591 1-450): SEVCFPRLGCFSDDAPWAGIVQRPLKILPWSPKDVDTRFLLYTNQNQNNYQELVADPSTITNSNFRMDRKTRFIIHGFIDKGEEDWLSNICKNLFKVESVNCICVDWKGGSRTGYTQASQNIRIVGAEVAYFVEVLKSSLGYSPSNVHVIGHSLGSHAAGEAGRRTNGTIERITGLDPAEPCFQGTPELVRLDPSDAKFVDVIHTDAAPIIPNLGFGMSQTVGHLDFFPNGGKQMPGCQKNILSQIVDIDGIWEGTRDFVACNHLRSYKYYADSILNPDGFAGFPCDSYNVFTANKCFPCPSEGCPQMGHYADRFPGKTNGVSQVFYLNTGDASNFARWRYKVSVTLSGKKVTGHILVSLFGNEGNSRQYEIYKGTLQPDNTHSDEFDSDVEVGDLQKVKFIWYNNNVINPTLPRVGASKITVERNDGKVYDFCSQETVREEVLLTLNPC

[4] = system: formation of advanced glycation end products (AGEs), BSA-fructose model; experiment: BSA-fructose antiglycation assay; type: biochemical, bovine; settings: read-out: BSA-fructose model IC50; isolated compounds; mean ± SD

α-glucosidase (yeast), sequence (P53341 whole entry): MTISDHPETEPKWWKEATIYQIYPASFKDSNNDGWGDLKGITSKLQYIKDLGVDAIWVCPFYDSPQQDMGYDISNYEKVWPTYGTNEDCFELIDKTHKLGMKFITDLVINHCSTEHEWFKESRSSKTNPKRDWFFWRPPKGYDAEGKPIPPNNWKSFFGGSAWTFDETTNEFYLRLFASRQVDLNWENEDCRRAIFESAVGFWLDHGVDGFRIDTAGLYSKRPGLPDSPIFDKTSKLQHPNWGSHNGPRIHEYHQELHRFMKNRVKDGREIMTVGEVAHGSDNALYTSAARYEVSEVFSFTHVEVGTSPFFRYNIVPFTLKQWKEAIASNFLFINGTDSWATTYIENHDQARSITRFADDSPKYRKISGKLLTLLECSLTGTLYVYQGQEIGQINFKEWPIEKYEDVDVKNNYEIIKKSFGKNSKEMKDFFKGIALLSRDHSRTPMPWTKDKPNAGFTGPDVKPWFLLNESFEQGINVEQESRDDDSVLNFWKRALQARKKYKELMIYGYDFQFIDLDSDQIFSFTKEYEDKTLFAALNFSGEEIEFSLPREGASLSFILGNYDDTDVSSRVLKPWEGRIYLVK

Compound	efficacy against formation of AGEs [1]	FRAP assay TEAC (FRAP assay)	IC50 (α-glucosidase (yeast))	IC50 [2]	ABTS assay TEAC (ABTS assay)	DPPH assay TEAC (DPPH assay)	IC50 [3]	DPPH assay EC50 (DPPH assay; extracts/fractions)	IC50 [4]
O=c1cc(-c2ccc(O)cc2)oc2c([C@@H]3O[C@H](CO)[C@@H](O)[C@H](O)[C@H]3O)c(O)cc(O)c12 [vitexin]	over 85%	–	–	–	–	–	–	–	–
O=c1cc(-c2ccc(O)cc2)oc2cc(O)c([C@@H]3O[C@H](CO)[C@@H](O)[C@H](O)[C@H]3O)c(O)c12 [isovitexin]	over 85%	–	–	–	–	–	–	–	–
CO[C@@H]1[C@@H](O)[C@H](O[C@H]2CC[C@@]3(C)C(=CC[C@]4(O)[C@@H]3CC[C@]3(C)[C@@H]([C@H](C)O[C@@H]5O[C@H](CO)[C@@H](O)[C@H](OC(=O)CC(C)C)[C@H]5O)CC[C@@]34O)C2)O[C@H](C)[C@@H]1O[C@@H]1O[C@H](CO)[C@@H](O)[C@H](O)[C@H]1O [compound 2, 3β,8β,14β,20-tetrahydroxy-(20S)-pregn-5-ene-3-O-β-D-glucopyranosyl-(1 → 4)-O-β-D-digitaloside-20-O-3-Isoval-β-D-glucopyranoside]	–	23.08 ± 1.89 μM TE/mM	670 ± 10 µM	> 1300 µM	9.19 ± 15.59 μM TE/mM	30.27 ± 2.70 μM TE/mM	> 100 µM	–	–
O=C1O[C@H]([C@@H](O)CO)C(O)=C1O [ascorbic acid, reference compound]	–	1195.58 ± 4.41 μM TE/mM	–	–	1132.84 ± 20.25 μM TE/mM	802.73 ± 32.63 μM TE/mM	–	2.76 ± 1.63 mg/L	–
O=c1c(O)c(-c2ccc(O)c(O)c2)oc2cc(O)cc(O)c12 [quercetin, reference compound]	–	1373.75 ± 35.39 μM TE/mM	–	847.3 ± 1.04 µM	1435.38 ± 14.02 μM TE/mM	953.94 ± 4.17 μM TE/mM	–	–	50.6 ± 3.9 µM
12β-O-benzoyl 3β,8β,12β,14β,20-pentahydroxy-(20S)-pregn-5-ene-3-O-β-D-glucopyranosyl-(1 → 4)-O-β-D-digitaloside [compound 1]	–	17.96 ± 4.25 μM TE/mM	920 ± 20 µM	> 1300 µM	12.14 ± 14.86 μM TE/mM	43.30 ± 3.12 μM TE/mM	> 100 µM	–	502 ± 70.9 µM
CC[C@H](CC[C@@H](C)[C@H]1CC[C@H]2[C@@H]3CC=C4C[C@@H](O[C@@H]5O[C@H](CO)[C@@H](O)[C@H](O)[C@H]5O)CC[C@]4(C)[C@H]3CC[C@]12C)C(C)C [β-sitosterol-glucoside]	–	66.21 ± 16.25 μM TE/mM	–	> 1300 µM	11.81 ± 7.07 μM TE/mM	36.27 ± 10.39 μM TE/mM	–	–	1032 ± 2.48 µM
CC[C@H](CC[C@@H](C)[C@H]1CC[C@H]2[C@@H]3CC=C4C[C@@H](O)CC[C@]4(C)[C@H]3CC[C@]12C)C(C)C [β-sitosterol]	–	13.50 ± 3.48 μM TE/mM	–	> 1300 µM	3.42 ± 9.77 μM TE/mM	37.87 ± 11.03 μM TE/mM	–	–	> 1300 µM
